16 compounds from PubChem BioAssay can be followed below.

Structures are written as SMILES. Calls of active or inactive are those of the source.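 Rule for the calls, unless noted: active = Her2 level under about 52% in both replicate screens, with viability over 70% of control (limit read from the data); inconclusive = Her2 under the limit in one screen only, or viability under 70%; inactive = Her2 level above the set limit.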

Experiment [1] can be described thus: reducers of endogenous Her2 protein level, primary screen, SKBR3 breast tumor cells, AlphaScreen, ATP viability (AID 461).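 For Her2 level: lower value means less Her2 protein in the cells.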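 For viability: percent of carrier control wells set as 100% viability.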 Particulars: 18-24 h, measured here: SKBR3 viability, ATP luminescence, at 10 µM.
Experiment [2] deals with Receptor tyrosine-protein kinase erbB-2 (Homo sapiens) (UniProt P04626). The experiment is described as above. To be noted: 18-24 h, at 10 µM, stronger effect = lower value.
Experiment [3] in a line: SK-BR-3 cell growth inhibitors, pilot screen, 24 h, human (AID 572;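 active = viability at or below 10% of carrier control in both of two separate runs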;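 note: compound exposure lasted between 18 and 24 h rather than exactly 24 h; 100% = carrier-treated control wells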). Particulars: SK-BR-3 viability, CellTiter-Glo luminescence, at 10 µM, stronger effect = lower value.
Experiment [4] in a line: HUVEC growth inhibition – cell-based, human, primary screen (AID 575;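 active = viability at or below 30% in both replicate assays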;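 note: 100% = median of untreated cell wells with 0.1% DMSO on each plate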). Particulars: HUVEC proliferation, CellTiter-Glo luminescence, 72 h; at 10 µM; stronger effect = lower value. An outline of the steps: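 material = primary HUVEC, no more than 12 passages | input = 1250 cells per well | controls = vehicle and MePR control wells | measured by = CTG luminescence | times = 72 h compound incubation | format = collagen-coated 384-well format | read-out = % viability vs DMSO wells | doses = single 10 µM dose, 0.1% DMSO, from 5x medium stock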

Experiment [5] is described as follows: growth inhibitors of H69AR lung tumor, primary screen, human, duplicate replicates (AID 580;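 active = viability at or under a set limit in both replicates, limit being median viability minus 3 SD, cut at about 48% in these data, passing the limit was not always enough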;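 note: 100% = mean luminescence of untreated wells and 0% = no signal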). To be noted: H69AR lung tumor cells viability, ATP luminescence, 72 h; at 10 µM; stronger effect = lower value.
Experiment [6] can be described thus: reversal of MRP1-mediated doxorubicin resistance, pilot screen, H69AR cells, doxorubicin co-treatment (AID 601;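 active = viability loss from added drug above about 55%, and viability with drug at most 40%, in both replicates, limit read from the data, passing the limit was not always enough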). Particulars: CellTiter-Glo, 72 h, at 10 µM; for differential viability (reversal): stronger effect = higher value.
A short description of experiment [7]: 384-well plate pilot, post-Golgi transport modulator project, inhibition of yeast transport mutant growth (AID 636; in the data active = inhibition above about 31%). Particulars: absorbance 615 nm, about 18 h, stronger effect = higher value.
The nature of experiment [8]: growth suppression of yeast trafficking mutant, preliminary HTS, modulators of trafficking downstream of Golgi apparatus project, 1536-format plate, OD 615 nm (AID 637; in the data active = inhibition above about 30%). Particulars: yeast transport mutant growth, absorbance 615 nm, 18 h; stronger effect = higher value.
Where [9] appears, read: H69AR cells + 2 uM doxorubicin, measured here: viability with 2 uM doxorubicin, stronger effect = lower value.
[10] abbreviates: H69AR cells, compound alone cytotoxicity.

Sequence of Receptor tyrosine-protein kinase erbB-2 (Homo sapiens) (P04626 whole entry, looked up): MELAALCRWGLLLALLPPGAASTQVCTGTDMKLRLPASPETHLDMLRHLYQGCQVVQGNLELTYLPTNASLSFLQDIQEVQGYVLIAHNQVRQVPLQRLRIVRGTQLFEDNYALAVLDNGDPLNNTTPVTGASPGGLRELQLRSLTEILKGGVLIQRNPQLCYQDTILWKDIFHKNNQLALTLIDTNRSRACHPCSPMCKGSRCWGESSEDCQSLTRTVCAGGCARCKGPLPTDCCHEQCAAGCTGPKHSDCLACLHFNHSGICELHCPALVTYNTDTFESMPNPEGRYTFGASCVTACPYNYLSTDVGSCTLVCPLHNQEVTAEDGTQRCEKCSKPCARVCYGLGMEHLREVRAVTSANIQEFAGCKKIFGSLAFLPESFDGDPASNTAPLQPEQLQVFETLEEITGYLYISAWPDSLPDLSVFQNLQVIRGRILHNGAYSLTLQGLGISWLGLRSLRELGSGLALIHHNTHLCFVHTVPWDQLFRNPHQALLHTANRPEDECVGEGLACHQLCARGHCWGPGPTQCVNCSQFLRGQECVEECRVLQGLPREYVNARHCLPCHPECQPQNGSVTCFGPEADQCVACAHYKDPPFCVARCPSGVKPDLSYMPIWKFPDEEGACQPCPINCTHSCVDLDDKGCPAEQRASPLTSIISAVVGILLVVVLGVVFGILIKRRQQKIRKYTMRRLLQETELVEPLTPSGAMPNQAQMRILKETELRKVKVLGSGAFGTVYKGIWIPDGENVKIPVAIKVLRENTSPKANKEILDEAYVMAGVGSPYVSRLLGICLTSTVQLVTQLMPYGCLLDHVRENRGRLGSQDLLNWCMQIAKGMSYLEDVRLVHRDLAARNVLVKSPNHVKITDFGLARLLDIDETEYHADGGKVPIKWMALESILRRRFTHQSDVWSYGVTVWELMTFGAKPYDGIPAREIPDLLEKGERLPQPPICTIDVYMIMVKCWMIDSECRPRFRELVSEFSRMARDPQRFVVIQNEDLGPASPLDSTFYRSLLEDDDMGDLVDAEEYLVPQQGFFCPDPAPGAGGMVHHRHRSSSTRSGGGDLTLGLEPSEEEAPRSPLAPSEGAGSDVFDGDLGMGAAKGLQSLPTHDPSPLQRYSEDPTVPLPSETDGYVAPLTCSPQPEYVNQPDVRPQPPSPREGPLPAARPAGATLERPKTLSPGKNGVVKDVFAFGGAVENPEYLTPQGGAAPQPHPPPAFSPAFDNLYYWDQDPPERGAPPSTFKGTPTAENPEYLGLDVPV

Turning to `CCOc1cccc(C(=O)Nc2cccc(-c3nc4ncccc4o3)c2C)c1`, the viability is 99% in experiment [1]; 99% (inactive) in experiment [3]; 81.5% (inactive) in experiment [4]; 75.6% (inactive) in experiment [5]; 88.5% in experiment [6] (setting [9]); 75.6% in experiment [6] (setting [10]). Further, in experiment [2], the Her2 level was 75.5% (inactive). Also, the differential viability (reversal) in experiment [6] (H69AR cells + 2 uM doxorubicin) is -12.9% (inactive). For the same compound, the inhibition is -0.39% (inactive) in experiment [7] and -0.97% (inactive) in experiment [8].

With `CCCCCCn1c(SCCCC)nc2c1c(=O)[nH]c(=O)n2C`, the viability in experiment [1] was 93.5%; in experiment [3] it was 93.5% (inactive); in experiment [4], 72.7% (inactive); in experiment [5], 88.2% (inactive); in experiment [6] (setting [9]), 87.5%; in experiment [6] (setting [10]), 88.2%. Moreover, the Her2 level in experiment [2] was 99% (inactive). Further, in experiment [6] (H69AR cells + 2 uM doxorubicin), the differential viability (reversal) was 0.76% (inactive). Besides, the inhibition is -5.07% (inactive) in experiment [7] and -5% (inactive) in experiment [8].

With `Cc1cc(C(=O)Nc2ccccc2C#N)n(-c2ccccc2)n1`, the viability was 97.5% in experiment [1]; 97.5% (inactive) in experiment [3]; 92.8% (inactive) in experiment [4]; 93.9% (inactive) in experiment [5]; 97% in experiment [6] (setting [9]); 93.9% in experiment [6] (setting [10]). Further, the Her2 level in experiment [2] was 100% (inactive). Besides, the differential viability (reversal) in experiment [6] (H69AR cells + 2 uM doxorubicin) is -3.06% (inactive). Further, the inhibition in experiment [7] was 2.93% (inactive); in experiment [8], 0% (inactive).

With `COc1ccc(C)cc1NC(=O)c1nnn(Cc2cccc(F)c2)c1N`, the viability in experiment [1] is 85.5%; in experiment [3] it was 85.5% (inactive); in experiment [4], 64.9% (inactive); in experiment [5] it was 82.7% (inactive); in experiment [6] (setting [9]), 73%; in experiment [6] (setting [10]), 82.7%. Moreover, the Her2 level in experiment [2] is 102% (inactive). Besides, the differential viability (reversal) in experiment [6] (H69AR cells + 2 uM doxorubicin) is 9.66% (inactive). For the same compound, the inhibition in experiment [7] is -3.47% (inactive); in experiment [8], -5.9% (inactive).

Regarding `COc1cccc(C(=O)N2CCCC(c3nc(-c4cccs4)no3)C2)c1` (stereo not given), the viability was 98% in experiment [1]; 98% (inactive) in experiment [3]; 93.4% (inactive) in experiment [4]; 95.5% (inactive) in experiment [5]; 92.6% in experiment [6] (setting [9]); 95.5% in experiment [6] (setting [10]). In addition, in experiment [2], the Her2 level was 81.5% (inactive). In experiment [6] (H69AR cells + 2 uM doxorubicin), the differential viability (reversal) was 2.9% (inactive). For the same compound, the inhibition was -7.43% (inactive) in experiment [7] and 4.26% (inactive) in experiment [8].

`O=S(=O)(NCCc1ccccn1)c1cccs1`: the viability is 99% in experiment [1]; 99% (inactive) in experiment [3]; 97.4% (inactive) in experiment [4]; 101% (inactive) in experiment [5]; 98.3% in experiment [6] (setting [9]); 101% in experiment [6] (setting [10]). Also, the Her2 level in experiment [2] is 93% (inactive). In experiment [6] (H69AR cells + 2 uM doxorubicin), the differential viability (reversal) is 2.29% (inactive). In addition, the inhibition is -7.07% (inactive) in experiment [7] and 4.1% (inactive) in experiment [8].

For `CC(=O)Nc1ccccc1OCc1nnc(-c2cccs2)o1`, the viability in experiment [1] is 97%; in experiment [3] it was 97% (inactive); in experiment [4], 82.1% (inactive); in experiment [5] it was 98.1% (inactive); in experiment [6] (setting [9]) it was 82.1%; in experiment [6] (setting [10]) it was 98.1%. For the same compound, the Her2 level in experiment [2] was 93% (inactive). The differential viability (reversal) in experiment [6] (H69AR cells + 2 uM doxorubicin) is 15.9% (inactive). In addition, the inhibition in experiment [7] is -2.86% (inactive); in experiment [8], -3.97% (inactive).

On to `CCc1nnc2c3cnn(-c4ccccc4)c3ncn12`, for which the viability is 93.5% in experiment [1]; 93.5% (inactive) in experiment [3]; 102% (inactive) in experiment [4]; 110% (inactive) in experiment [5]; 94.6% in experiment [6] (setting [9]); 110% in experiment [6] (setting [10]). Also, the Her2 level in experiment [2] was 95% (inactive). Further, the differential viability (reversal) in experiment [6] (H69AR cells + 2 uM doxorubicin) is 15.1% (inactive). For the same compound, the inhibition in experiment [7] was -3.92% (inactive); in experiment [8], 2.38% (inactive).

As for `O=C(C1CCCN(S(=O)(=O)c2cccnc2)C1)N1CCN(c2ccccn2)CC1` (stereo not given), the viability is 93.5% in experiment [1]; 93.5% (inactive) in experiment [3]; 103% (inactive) in experiment [4]; 98.7% (inactive) in experiment [5]; 90.3% in experiment [6] (setting [9]); 98.7% in experiment [6] (setting [10]). In addition, the Her2 level in experiment [2] is 122% (inactive). In addition, the differential viability (reversal) in experiment [6] (H69AR cells + 2 uM doxorubicin) is 8.35% (inactive). Besides, the figures for the inhibition in experiment [7] and in experiment [8] were 0% (inactive) and -4% (inactive), respectively.

As for `Cc1cccc(NC(=O)CC(C)(C)C)c1`, the viability in experiment [1] was 110%; in experiment [3], 110% (inactive); in experiment [4] it was 92.4% (inactive); in experiment [5] it was 97.9% (inactive); in experiment [6] (setting [9]), 95.6%; in experiment [6] (setting [10]), 97.9%. Moreover, the Her2 level in experiment [2] is 90.5% (inactive). Besides, the differential viability (reversal) in experiment [6] (H69AR cells + 2 uM doxorubicin) is 2.31% (inactive). Further, the inhibition in experiment [7] is -6.53% (inactive); in experiment [8] it was -5.08% (inactive).

In the case of `COC(=O)c1sccc1NC(=O)c1csc(C)c1`, the viability in experiment [1] is 87%; in experiment [3] it was 87% (inactive); in experiment [4], 60.8% (inactive); in experiment [5], 69.1% (inactive); in experiment [6] (setting [9]), 67.1%; in experiment [6] (setting [10]), 69.1%. In experiment [2], the Her2 level was 20% (active). Also, in experiment [6] (H69AR cells + 2 uM doxorubicin), the differential viability (reversal) was 2.06% (inactive). For the same compound, the inhibition in experiment [7] was -3.64% (inactive); in experiment [8], -0.66% (inactive).

On to `CN1CCCC(OC(=O)COc2ccc(Br)cc2)C1` (stereo not given), for which the viability is 93.5% in experiment [1]; 93.5% (inactive) in experiment [3]; 91.4% (inactive) in experiment [4]; 89.7% (inactive) in experiment [5]; 92.5% in experiment [6] (setting [9]); 89.7% in experiment [6] (setting [10]). For the same compound, the Her2 level in experiment [2] was 108% (inactive). In experiment [6] (H69AR cells + 2 uM doxorubicin), the differential viability (reversal) is -2.85% (inactive). The inhibition was -0.8% (inactive) in experiment [7] and -1.48% (inactive) in experiment [8].

As for `COCCn1c(C)cc(C(=O)COC(=O)c2n[nH]c3ccccc23)c1C`, the viability in experiment [1] was 97.5%; in experiment [3], 97.5% (inactive); in experiment [4], 92.5% (inactive); in experiment [5] it was 81.3% (inactive); in experiment [6] (setting [9]), 84.1%; in experiment [6] (setting [10]), 81.3%. Besides, in experiment [2], the Her2 level was 84% (inactive). The differential viability (reversal) in experiment [6] (H69AR cells + 2 uM doxorubicin) is -2.8% (inactive). The inhibition is -8.24% (inactive) in experiment [7] and 0.98% (inactive) in experiment [8].

As for `COc1ccccc1-c1noc(-c2cccnc2)n1`, the viability in experiment [1] is 94%; in experiment [3], 94% (inactive); in experiment [4] it was 117% (inactive); in experiment [5], 92.3% (inactive); in experiment [6] (setting [9]) it was 91.4%; in experiment [6] (setting [10]), 92.3%. Besides, the Her2 level in experiment [2] was 102% (inactive). In experiment [6] (H69AR cells + 2 uM doxorubicin), the differential viability (reversal) is 0.91% (inactive). The figures for the inhibition in experiment [7] and in experiment [8] were -2.89% (inactive) and -0.66% (inactive), respectively.

`Cn1cnnc1SCC(=O)Nc1ccccc1Sc1ccccc1`: the viability in experiment [1] was 107%; in experiment [3] it was 107% (inactive); in experiment [4], 113% (inactive); in experiment [5], 98.8% (inactive); in experiment [6] (setting [9]), 90.4%; in experiment [6] (setting [10]) it was 98.8%. Moreover, the Her2 level in experiment [2] was 91.5% (inactive). The differential viability (reversal) in experiment [6] (H69AR cells + 2 uM doxorubicin) is 8.32% (inactive). Also, the results for the inhibition in experiment [7] and in experiment [8] were -8.24% (inactive) and 4.67% (inactive), respectively.

As to `FC(F)(F)c1cc(-c2ccco2)nc(N2CCOCC2)n1`, the viability in experiment [1] is 86%; in experiment [3], 86% (inactive); in experiment [4] it was 69.1% (inactive); in experiment [5], 92.4% (inactive); in experiment [6] (setting [9]), 73.8%; in experiment [6] (setting [10]) it was 92.4%. In addition, the Her2 level in experiment [2] is 80.5% (inactive). For the same compound, in experiment [6] (H69AR cells + 2 uM doxorubicin), the differential viability (reversal) is 18.6% (inactive). In addition, the inhibition in experiment [7] is -6.93% (inactive); in experiment [8], 7.21% (inactive).
